Bioassay records from PubChem BioAssay.
The sample as a whole holds a higher share of hits than the screen did.
T cruzi growth-1 – inhibitors of T. cruzi proliferation | 5.9% of 77,000 active | T. cruzi beta-gal in NIH3T3, GalScreen luminescence, 90 h | inhibition, % at 8.34 µM;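 active means mean inhibition above about 93%, with at least 55% of replicates each passing it, limit read from the data, passing the limit was not always enough; inconclusive means only one of those two conditions holds; inactive means neither condition holds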
IDH1 mut inh – inhibitors of human IDH1 R132H | O75874 | IDH1 R132H reductase, diaphorase/resazurin fluorescence, 60 min | inhibition, % at 10 µM | 0.18% of 70,000 active | AID 624101; in the data active means inhibition above about 34%; inconclusive means no clear call, values can overlap the other calls; inactive means below about 11%;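 further: 0% = DMSO and 100% = no enzyme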
Target sequence (O75874 whole entry R132H): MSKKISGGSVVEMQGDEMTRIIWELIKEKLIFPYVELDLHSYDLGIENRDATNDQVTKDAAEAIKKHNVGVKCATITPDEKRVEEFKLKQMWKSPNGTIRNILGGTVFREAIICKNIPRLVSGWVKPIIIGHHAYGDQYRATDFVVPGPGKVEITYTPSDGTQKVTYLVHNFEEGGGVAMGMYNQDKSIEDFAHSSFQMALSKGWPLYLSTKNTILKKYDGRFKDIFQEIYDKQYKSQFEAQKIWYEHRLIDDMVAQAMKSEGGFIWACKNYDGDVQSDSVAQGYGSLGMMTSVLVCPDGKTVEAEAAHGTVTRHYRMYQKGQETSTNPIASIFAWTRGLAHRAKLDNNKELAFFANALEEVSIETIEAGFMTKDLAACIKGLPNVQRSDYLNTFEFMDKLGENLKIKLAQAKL
KDM4C inh – KDM4C (human) demethylase inhibition. Q9H3R0. GST-KDM4C 2-372, H3K9me3 peptide, LANCE TR-FRET. inhibition, % at 12.5 µM. 0.15% of 96,000 active. AID 720574;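 active means mean replicate inhibition above about 25%, with at least 55% of replicates also reaching it, limit read from the data, passing the limit was not always enough; inconclusive means only one of those two conditions met; inactive means neither condition met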
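reagent = H3K9me3 peptide substrate, Fe(II), 2-oxoglutarate | system = GST-tagged GASC-1 (JMJD2C) catalytic fragment, aa 2-372 | amount = enzyme final amount 10 nM | read-out = Fall in 671/618 emission ratio as inhibition | medium = HEPES buffer, pH 7.5, plus ascorbate | schedule = 30 min reaction, 60 min detection, RT | measured by = LANCE TR-FRET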
T cruzi growth-2 – blocks T. cruzi growth in NIH3T3 host cells; shares compounds with T cruzi growth-1; T. cruzi beta-gal in NIH3T3, GalScreen luminescence, 90 h; inhibition, % at 8.35 µM; 72% of 5,600 active; AID 651739;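 active means mean replicate inhibition above about 95% and at least 55% of replicates individually reaching it, limit read from the data; inconclusive means only one of the two criteria is met; inactive means neither criterion is met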
T cruzi growth-3 – inhibitors of T. cruzi proliferation. inhibition, % at 2.09 µM. 21% of 5,600 active. AID 651740. T. cruzi beta-gal in NIH3T3, GalScreen luminescence, 90 h. shares compounds with T cruzi growth-1;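 active means mean inhibition above about 95%, with at least 55% of replicates also reaching it, limit read from the data; inconclusive means meets just one of the two conditions; inactive means meets neither condition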;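 further: plate controls were neutral control median for no effect and positive control median for full effect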
NIH3T3 tox – cytotoxicity in mouse NIH/3T3 fibroblasts | shares compounds with T cruzi growth-1 | NIH/3T3 viability, CellTiter-Glo ATP luminescence, 90 h | cytotoxicity (signal decrease), % at 8.35 µM | 14% of 5,600 active;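 active means mean signal decrease across replicates above about 35% based on untreated-well scatter, with enough replicates individually passing, limit read from the data; inconclusive means no rule stated though some were filed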;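 further: 0% = median of neutral control wells and 100% = median of positive control wells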
NIH3T3 tox 2 – NIH/3T3 (mouse) viability loss | AID 651744 | 56% of 5,600 active | shares compounds with T cruzi growth-1 | NIH/3T3 viability, CellTiter-Glo ATP luminescence, 90 h | inhibition, % at 24.9 µM;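 active means mean loss of cell viability signal at or above a set limit, and enough replicates individually reaching it; inconclusive means meets only the mean limit or only the replicate share; inactive means meets neither condition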;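 further: 0% = median of neutral control wells and 100% = median of positive control wells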
The depositor's hits bear a star; ? = inconclusive; · = not tested or not shown.

SMILES	T cruzi growth-1	IDH1 mut inh	KDM4C inh	T cruzi growth-2	T cruzi growth-3	NIH3T3 tox	NIH3T3 tox 2
Cc1cccc(N2C(=O)CC(SCc3nc4ccccc4[nH]3)C2=O)c1 (stereo unspecified)	·	0	·	·	·	·	·
Cc1cc2nnc(SCC(=O)Nc3sc4c(c3C#N)CCC4)n2c2ccccc12	·	-1	·	·	·	·	·
CO[C@H]1CN(C)C(=O)c2ccc(NC(=O)c3cccc(F)c3)cc2OC[C@H](C)N(C)C[C@H]1C	-36	2	38*	·	·	·	·
COCC#Cc1cnc2c(c1)C(=O)N([C@H](C)CO)C[C@H](C)[C@@H](CN(C)C(C)=O)O2	4	0	1	·	·	·	·
Cn1c(SCC(=O)c2cc(C(C)(C)C)c(O)c(C(C)(C)C)c2)nnc1-c1cccs1	·	0	·	·	·	·	·
CC(C)NC(=O)Nc1ccc2c(c1)C(=O)N([C@H](C)CO)C[C@H](C)[C@@H](CN(C)C(=O)Nc1ccc(C(F)(F)F)cc1)OCCCC[C@H](C)O2	98*	·	-2	98*	95	13	5
COc1ccc(NC(=O)N2CCCCN3[C@@H](CO)[C@@H](c4ccc(C#Cc5ccccn5)cc4)[C@@H]3C2)cc1	58	·	-1	·	·	·	·
Cc1ccc(NC(=O)CNC(=O)c2ccc([N+](=O)[O-])cc2)cc1	·	0	·	·	·	·	·
CCOc1cc(/C=N/NC(=O)c2ccccn2)ccc1O	·	0	·	·	·	·	·
O=C(C[C@@H]1CC[C@@H]2[C@H](COC[C@@H](O)CN2C(=O)c2ccc3c(c2)OCO3)O1)NC1CCCC1	4	·	0	·	·	·	·
N#CCCN(Cc1ccco1)S(=O)(=O)c1ccccc1	·	0	·	·	·	·	·
O=C(O)CCCCCC(=O)N/N=C/c1c(O)ccc2ccccc12	·	1	·	·	·	·	·
COc1cc(Br)c(/C=N/NC(=O)c2cccc(C(=O)NO)c2)cc1OC	·	0	·	·	·	·	·
C[C@H](CO)N1C[C@H](C)[C@@H](CN(C)S(C)(=O)=O)OCc2ccccc2-c2ccccc2C1=O	40	2	2	·	·	·	·
Cc1ccc(N(C(C)C(=O)Nc2ccc(I)cc2)S(C)(=O)=O)cc1C (stereo unspecified)	·	0	·	·	·	·	·
CC(=O)N1CC2(C1)[C@@H](c1ccc(-c3cccc(F)c3)cc1)[C@@H](CO)N2CC1CCCC1	·	·	-2	·	·	·	·
CS(=O)(=O)N1[C@@H](C#N)[C@@H](c2ccc(C#CC3CCCCC3)cc2)[C@@H]1CO	74	·	-2	·	·	·	·
C[C@@H]1CN([C@H](C)CO)S(=O)(=O)c2ccc(C3=CCCCC3)cc2O[C@H]1CN(C)C(=O)Cc1ccncc1	100*	·	1	103*	66	28	36*
Cc1cc(C(=O)Nc2ccc3c(c2)C(=O)N(C)[C@@H]2CC[C@H](CC(=O)NCc4ccc(-c5ccccc5)cc4)O[C@@H]2CO3)no1	103*	·	-3	?	?	78*	75*
C[C@H](CO)N1C[C@H](C)[C@H](CN(C)C(=O)Nc2cccc3ccccc23)OCCCC[C@H](C)Oc2ccc(NC(=O)Nc3ccc(F)cc3)cc2C1=O	?	0	-2	101*	71	0	0
C=C(CO)[C@]1(O)C[C@@]2(C)C(=CC1=O)C=C[C@@H](O)[C@@H]2C	·	0	·	·	·	·	·
C[C@@H]1CN([C@H](C)CO)C(=O)c2cc(NS(=O)(=O)c3ccc(F)cc3)ccc2O[C@@H](C)CCCCO[C@H]1CN(C)S(=O)(=O)c1ccc(F)cc1	·	2	0	·	·	·	·
COCC(=O)N1CC[C@@H]2[C@H]1c1cc(-c3cccc(F)c3)ccc1N(C)[C@@H]2CO	103*	·	3	103*	34	7	11
COc1ccccc1S(=O)(=O)N(C)C[C@H]1Oc2cc(C#CCC(C)C)ccc2S(=O)(=O)N([C@H](C)CO)C[C@@H]1C	79	-1	-1	·	·	·	·
N#C[C@@H]1[C@H](c2ccc(C3=CCCCC3)cc2)[C@@H](CO)N1C(=O)NC1CCCCC1	92	·	1	·	·	·	·
SMILES	T cruzi growth-1	IDH1 mut inh	KDM4C inh	T cruzi growth-2	T cruzi growth-3	NIH3T3 tox	NIH3T3 tox 2
Cc1ccc(S(=O)(=O)Nc2ccc3c(c2)C(=O)N([C@@H](C)CO)C[C@H](C)[C@H](CN(C)C(=O)Nc2ccc(C(F)(F)F)cc2)OCCCC[C@H](C)O3)cc1	·	-13	-1	·	·	·	·
CN(C)CC#Cc1ccc([C@@H]2[C@H]3CN(C(=O)Nc4ccccc4F)CCCCN3[C@H]2CO)cc1	68	·	2	·	·	·	·
Cc1ccc(S(=O)(=O)N(C)C[C@@H]2OCCCC[C@@H](C)Oc3ccc(NC(=O)Nc4ccccc4)cc3C(=O)N([C@H](C)CO)C[C@@H]2C)cc1	45	·	-1	·	·	·	·
CC(C)C(=O)Nc1ccccc1C(=O)OCc1cccc([N+](=O)[O-])c1	·	0	·	·	·	·	·
C[C@@H]1CN([C@H](C)CO)S(=O)(=O)c2ccc(C#CCN(C)C)cc2O[C@H]1CN(C)CC1CCCC1	104*	0	2	107*	69	11	104*
Cc1ccccc1-c1ccc([C@H]2[C@H](CO)N3CCCCN(C(=O)CN4CCOCC4)C[C@@H]23)cc1	102*	·	-1	87	70	14	23
C[C@@H]1CCCCO[C@H](CN(C)Cc2ccc3c(c2)OCO3)[C@@H](C)CN([C@H](C)CO)C(=O)c2cc(NC(=O)Nc3cccc4ccccc34)ccc2O1	91	1	-3	·	·	·	·
COc1ccc(NC(=O)CSc2nnc(-c3cccs3)n2-c2ccc(F)cc2)cc1	·	0	·	·	·	·	·
COc1ccc(NC(=O)N(C)C[C@@H]2Oc3cc(C#CCC(C)C)ccc3S(=O)(=O)N([C@@H](C)CO)C[C@@H]2C)cc1	99*	0	-1	106*	111*	-11	96*
O=C(NCc1cccnc1)C(=O)Nc1cccc(Cl)c1Cl	·	0	·	·	·	·	·
COc1ccc(S(=O)(=O)Nc2cccc3c2O[C@H](CN(C)C(=O)Nc2c(C)noc2C)[C@H](C)CN([C@H](C)CO)C3=O)cc1	93	-1	-1	·	·	·	·
CC(C)CC#Cc1ccc([C@H]2[C@H]3CN(C(=O)NC4CCCC4)CCCCN3[C@H]2CO)cc1	?	·	-1	110*	51	9	104*
C[C@@H]1CN([C@H](C)CO)S(=O)(=O)c2ccc(C3=CCCC3)cc2O[C@@H]1CN(C)Cc1cncnc1	23	·	0	·	·	·	·
Cc1cc(I)ccc1NC(=O)CN(c1cc(Cl)ccc1C)S(C)(=O)=O	·	0	·	·	·	·	·
COc1ccc(S(=O)(=O)Nc2cccc3c2O[C@H](CN(C)S(=O)(=O)c2cccs2)[C@@H](C)CN([C@@H](C)CO)C3=O)cc1	14	0	14	·	·	·	·
O=C(C[C@H]1CC[C@H]2[C@@H](COC[C@@H](O)CN2S(=O)(=O)c2ccc(Cl)cc2)O1)N[C@@H]1CCN(Cc2ccccc2)C1	96*	·	-1	?	71	-11	0
